ChEMBL document CHEMBL4814076, “Discovery of a Potent and Selective Covalent Inhibitor of Bruton's Tyrosine Kinase with Oral Anti-Inflammatory Activity” (ACS Med Chem Lett, 2021)
Calls of active or inactive are those of the source. No cut-off for these calls is given here.

Key:
[1] = target: T1, Tyrosine-protein kinase BTK (Homo sapiens, UniProt Q06187); assay: Covalent inhibition of recombinant human GST-tagged BTK (2 to 659 end residues) expressed in baculovirus expression system assessed as inhibition constant using NH2-KKKAPFSWYLPEEG as substrate measured every 2 mins for 2 hrs in presence of ATP by microplate reader assay
T1 sequence (Q06187 whole entry): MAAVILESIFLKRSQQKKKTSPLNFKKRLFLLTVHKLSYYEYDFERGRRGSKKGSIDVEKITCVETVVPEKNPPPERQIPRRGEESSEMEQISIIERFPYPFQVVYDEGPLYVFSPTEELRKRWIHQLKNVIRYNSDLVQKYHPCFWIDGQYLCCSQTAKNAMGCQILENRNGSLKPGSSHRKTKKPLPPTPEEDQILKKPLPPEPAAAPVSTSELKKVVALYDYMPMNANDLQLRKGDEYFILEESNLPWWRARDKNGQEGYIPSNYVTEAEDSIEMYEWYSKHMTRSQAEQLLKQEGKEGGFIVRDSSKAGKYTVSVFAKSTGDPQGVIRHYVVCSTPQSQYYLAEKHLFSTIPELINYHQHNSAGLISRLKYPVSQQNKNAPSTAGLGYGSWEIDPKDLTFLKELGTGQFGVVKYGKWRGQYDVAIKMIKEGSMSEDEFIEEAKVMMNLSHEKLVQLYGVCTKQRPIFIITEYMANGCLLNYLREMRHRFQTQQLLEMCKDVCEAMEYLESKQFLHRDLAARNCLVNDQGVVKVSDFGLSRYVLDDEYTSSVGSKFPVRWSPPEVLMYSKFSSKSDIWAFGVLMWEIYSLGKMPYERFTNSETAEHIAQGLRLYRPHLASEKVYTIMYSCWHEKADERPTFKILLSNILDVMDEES

[2] = Inhibition of BTK in Wistar rat whole blood assessed as reduction in anti-IgD-induced B220/CD86+ expression incubated for 1 hr followed anti-IgD stimulation and measured after overnight by flow cytometry analysis; type: tissue-based
Method in brief: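 B-cell activation induced by anti-IgD in rat whole blood, read as B220+CD86+ cells.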

[3] = target: Tyrosine-protein kinase BTK (Mus musculus, UniProt P35991); assay: Inhibition of BTK in C57Bl/6 mouse splenocyte assessed as reduction in anti-IgM-induced CD69 expression incubated for 1 hr followed anti-IgM stimulation and measured after overnight by flow cytometry analysis; type: tissue-based
Tyrosine-protein kinase BTK (Mus musculus, UniProt P35991), sequence (P35991 whole entry): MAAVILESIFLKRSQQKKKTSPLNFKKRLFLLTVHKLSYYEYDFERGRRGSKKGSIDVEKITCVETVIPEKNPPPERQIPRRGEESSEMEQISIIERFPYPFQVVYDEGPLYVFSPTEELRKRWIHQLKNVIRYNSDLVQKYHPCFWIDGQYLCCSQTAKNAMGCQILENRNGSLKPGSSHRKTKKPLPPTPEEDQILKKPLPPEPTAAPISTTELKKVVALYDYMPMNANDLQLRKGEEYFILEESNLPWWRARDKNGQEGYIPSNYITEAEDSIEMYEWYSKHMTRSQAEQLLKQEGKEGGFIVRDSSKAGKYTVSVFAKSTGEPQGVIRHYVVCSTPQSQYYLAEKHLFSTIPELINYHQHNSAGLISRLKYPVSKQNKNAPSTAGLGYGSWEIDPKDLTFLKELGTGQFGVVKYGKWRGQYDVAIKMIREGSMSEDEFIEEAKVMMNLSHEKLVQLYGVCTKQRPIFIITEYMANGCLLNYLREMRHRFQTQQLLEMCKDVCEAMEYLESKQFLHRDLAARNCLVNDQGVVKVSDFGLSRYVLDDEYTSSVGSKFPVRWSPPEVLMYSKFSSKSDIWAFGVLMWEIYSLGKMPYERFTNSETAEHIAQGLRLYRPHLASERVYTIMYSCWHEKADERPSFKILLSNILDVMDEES
Method in brief: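 Mouse splenocytes stimulated with anti-IgM. CD69 expression measured as the read-out.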

[4] = target: T1, Tyrosine-protein kinase BTK; assay: Binding affinity to recombinant unphosphorylated human GST-tagged BTK kinase domain (389 to 659 residues) expressed in insect cells incubated for 1 hr by Lanthascreen assay
[5] = target: T1, Tyrosine-protein kinase BTK; assay: Time dependent inhibition of recombinant human GST-tagged BTK (2 to 659 end residues) expressed in baculovirus expression system using NH2-KKKAPFSWYLPEEG as substrate measured every 2 mins for 2 hrs in presence of ATP by microplate reader assay
[6] = target: T1, Tyrosine-protein kinase BTK; assay: Covalent inhibition of recombinant human GST-tagged BTK (2 to 659 end residues) expressed in baculovirus expression system assessed as inactivation constant using NH2-KKKAPFSWYLPEEG as substrate measured every 2 mins for 2 hrs in presence of ATP by microplate reader assay
[7] = target: T1, Tyrosine-protein kinase BTK; assay: Covalent inhibition of recombinant human GST-tagged BTK (2 to 659 end residues) expressed in baculovirus expression system assessed as Kinact/Ki ratio using NH2-KKKAPFSWYLPEEG as substrate measured every 2 mins for 2 hrs in presence of ATP by microplate reader assay
[8] = Half life in human pooled liver microsomes at 1 uM measured up to 60 mins in presence of NADPH by LC-MS/MS analysis; type: ADME, Microsome
[9] = Half life of the compound at 25 degreeC; type: physicochemical

| SMILES | Ki [1] | IC50 ([2]; Rattus norvegicus, Blood, 1 h) | IC50 [3] | Kinact [6] | Ratio [7] | further results |
| --- | --- | --- | --- | --- | --- | --- |
| C=CC(=O)NCCNC(=O)c1sc2nccc3c2c1NC(=O)N3c1ccc(Oc2ccccc2)cc1C | 51.9 nM | 210 nM | 7.6 nM |  |  |  |
| C=CC(=O)N1CC[C@H](NC(=O)c2sc3nccc4c3c2NC(=O)N4c2ccc(Oc3ccccc3)cc2C)C1 | 217 nM | 640 nM | 30 nM |  |  |  |
| CC(C)Oc1ccc(N2C(=O)Nc3c(C(=O)N[C@@H]4CCCNC4)sc4nccc2c34)cc1 |  |  |  |  |  | IC50 [4]: 3500 nM |
| CCC(=O)N1CCC[C@@H](NC(=O)c2sc3nccc4c3c2NC(=O)N4c2ccc(OC(C)C)cc2)C1 |  |  |  |  |  | IC50 [4]: 6600 nM |
| C=CC(=O)N1CCC[C@@H](NC(=O)c2sc3nccc4c3c2NC(=O)N4c2ccc(OC(C)C)cc2)C1 | 4220 nM |  |  | 0.000256 s⁻¹ | 60.7 M⁻¹ s⁻¹ | inhibition [5]: Active; IC50 [4]: 120 nM |
| C=CC(=O)N1CCC[C@@H](NC(=O)c2sc3nccc4c3c2NC(=O)N4c2ccc(Oc3ccccc3)cc2C(F)(F)F)C1 | 1850 nM |  |  | 0.000177 s⁻¹ | 95.7 M⁻¹ s⁻¹ |  |
| C=CC(=O)N1CCC[C@@H](NC(=O)c2sc3nccc4c3c2NC(=O)N4c2ccc(Oc3ccccc3)cc2C)C1 (stereo in doubt; 17) | 4.81 nM |  | 19 nM |  |  | IC50 [2]: 140 nM; half-life at 1 µM [8]: < 4 min |
| C=CC(=O)N1CCC[C@@H](NC(=O)c2sc3nccc4c3c2NC(=O)N4c2ccc(Oc3ccccc3)cc2F)C1 | 9.2 nM | 180 nM | 20 nM |  |  |  |
| C=CC(=O)N[C@H]1CCC[C@H]1NC(=O)c1sc2nccc3c2c1NC(=O)N3c1ccc(Oc2ccccc2)cc1C | 14.8 nM | 100 nM | 80 nM | 0.000257 s⁻¹ | 17400 M⁻¹ s⁻¹ |  |
| C=CC(=O)N1CCC[C@@H](NC(=O)c2sc3nccc4c3c2NC(=O)N4c2ccc(Oc3ccccc3)cc2Cl)C1 | 12.3 nM | 220 nM | 13 nM |  |  |  |
| C=CC(=O)N1CCC[C@@H](NC(=O)c2sc3nccc4c3c2NC(=O)N4c2ccc(Oc3ccccc3)cc2C)C1 (stereo in doubt; 16) | 150 nM |  | 400 nM |  |  | IC50 [2]: 2450 nM |
| C=CC(=O)N1CCC[C@@H](NC(=O)c2sc3nccc4c3c2NC(=O)N4c2ccc(OC(C)C)cc2C)C1 | 337 nM | 460 nM | 42 nM |  |  |  |
| C=CC(=O)N1CCC[C@@H](NC(=O)c2sc3nccc4c3c2NC(=O)N4c2ccccc2C)C1 | 1580 nM |  |  | 0.000573 s⁻¹ | 363 M⁻¹ s⁻¹ |  |
| C=CC(=O)N1CCC[C@@H](NC(=O)c2sc3nccc4c3c2NC(=O)N4c2ccccc2)C1 | 6420 nM |  |  | 0.000807 s⁻¹ | 126 M⁻¹ s⁻¹ |  |
| C=CC(=O)N1CCC[C@@H](NC(=O)c2sc3nccc4c3c2NC(=O)N4c2cc(OC(C)C)ccc2C)C1 | 3290 nM |  |  | 0.000222 s⁻¹ | 67.5 M⁻¹ s⁻¹ |  |
| C=CC(=O)N1CC(NC(=O)c2sc3nccc4c3c2NC(=O)N4c2ccc(Oc3ccccc3)cc2C)C1 | 141 nM | 1740 nM | 130 nM |  |  |  |
| O=C(N[C@@H]1CCCNC1)c1sc2nccc3c2c1NC(=O)N3c1ccc(Oc2ccccc2)cc1F |  |  |  |  |  | half-life [9]: 46 h |
| C=CC(=O)C[C@@H]1CC[C@@H](NC(=O)c2sc3nccc4c3c2NC(=O)N4c2ccc(Oc3ccccc3)cc2C)C1 | 11.7 nM | 130 nM | 7.9 nM |  |  |  |
